# ABHD5-PLIN5 inh = inhibitors of human ABHD5-perilipin-5 interaction. Q00G26+Q8WTS1. Split G. princeps luciferase complementation, luminescence, 4 h. 360,000 tested, 0.78% active. inhibition, % at 4 µM;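 active = inhibition above the mean inhibition across every tested compound plus 3 SD, cut at about 22% in these data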;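 also: 0% = DMSO only wells and the 100% control is not disclosed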
# Rin1-Abl PPI inh = blocks binding of human Rin1 to Abl. TR-FRET Rin1/Abl binding, biochemical. inhibition, % at 7.35 µM. 360,000 tested, 0.4% active. AID 588664; in the data active = inhibition above about 5%, passing the limit was not always enough
# Arrestin-AP2 inh = inhibitors of human beta-arrestin and AP2 interaction; inhibition, % at 10 µM; 340,000 tested, 0.31% active; FITC-arrestin peptide / GST-AP2 beads, flow cytometry; AP2 beta2 appendage carries R879A mutation;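 active = inhibition above a set limit, near 3 SD of compounds lacking own fluorescence, cut at about 54% in these data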;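 also: plate controls were DMSO wells for no effect and 5 µM unlabelled arrestin peptide for full effect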
#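 System: GST-AP2 R879A glutathione beads. Medium: PBS with 0.05% Tween 20 and 0.1% BSA. Also added: FITC-arrestin peptide, 50 nM. Incubation: 12 min plus 1 h, RT. Measured by: high-throughput flow cytometry of beads, ex 488, em 535 nm. Evaluation: percent drop in bead-associated FITC signal.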
# MBD2 DNA inh = blocks human MBD2 binding to methylated DNA; Q9UBB5; TR-FRET, MBD2 binding to methylated oligonucleotide; inhibition, % at 4.4 µM; 370,000 tested, 0.31% active; AID 686964; in the data active = inhibition above about 13%
# B2AR ag = activates human beta-2 adrenergic receptor causing internalization. Am2.2-beta2AR cells, FAP receptor internalization, flow cytometry. response, % (concentration not given with the values). 340,000 tested, 0.43% active;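 active = response above a set limit, near 3 SD of response in nonfluorescent compounds, cut at about 42% in these data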
# UHRF1 binding = UHRF1 methyl-DNA binding inhibition; Q96T88; UHRF1 binding to methylated oligo, TR-FRET; inhibition, % at 4.4 µM; 370,000 tested, 0.75% active; in the data active = inhibition above about 21%;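 also: UHRF1 SRA domain binding a hemimethylated CpG hairpin DNA probe; 0% = median of test compound wells and 100% = reference inhibitor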
# ABHD5 PLIN5 conf = ABHD5-PLIN5 interaction inhibition, confirmed; shares compounds with ABHD5-PLIN5 inh; 2,200 tested, 67% active; biochemical ABHD5-PLIN5 interaction, luminescence; inhibition, % at 4 µM; AID 651612; in the data active = inhibition above about 23%;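 also: 0% = DMSO vehicle wells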
# HNF4 split-luc = HNF4 split-luciferase signal hit, counter-screen; shares compounds with ABHD5-PLIN5 inh; HNF4 dimerization, luminescence, biochemical; inhibition, % at 4 µM; 2,200 tested, 77% active;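 active = mean inhibition across replicate wells exceeding the computed hit threshold, cut at about 13% in these data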;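 also: light from luciferase halves that rejoin when HNF4 fusion proteins dimerize; 0% = DMSO only wells and the 100% control is not given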
# Target sequence (P41235 whole entry, looked up, the tested form may be a part): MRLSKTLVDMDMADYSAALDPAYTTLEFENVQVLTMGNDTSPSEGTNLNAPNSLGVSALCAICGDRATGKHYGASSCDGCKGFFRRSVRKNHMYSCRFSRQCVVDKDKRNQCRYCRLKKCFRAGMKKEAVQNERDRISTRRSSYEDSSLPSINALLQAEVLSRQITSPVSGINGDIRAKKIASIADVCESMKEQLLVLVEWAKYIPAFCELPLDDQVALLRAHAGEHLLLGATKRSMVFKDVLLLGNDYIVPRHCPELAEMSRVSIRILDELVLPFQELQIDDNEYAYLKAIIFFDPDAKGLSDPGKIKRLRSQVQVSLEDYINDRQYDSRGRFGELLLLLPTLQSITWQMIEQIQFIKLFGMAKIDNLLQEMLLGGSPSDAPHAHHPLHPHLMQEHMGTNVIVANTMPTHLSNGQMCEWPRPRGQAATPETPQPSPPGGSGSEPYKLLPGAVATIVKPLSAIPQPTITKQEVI
# * = called active by the depositor; · = not tested or not shown. Rows were chosen to be rich in hits. Some 2.5% of all compounds tested hit in one or more screens of this group.
SMILES,ABHD5-PLIN5 inh,Rin1-Abl PPI inh,Arrestin-AP2 inh,MBD2 DNA inh,B2AR ag,UHRF1 binding,ABHD5 PLIN5 conf,HNF4 split-luc
O=C(NNc1c2ccccc2nc2ccccc12)c1ccccc1O,26*,-1,10,-3,53*,0,25*,18*
O=C(CN1CCc2onc(-c3ccc(-n4cc(C5=CCCCC5)nn4)cc3)c2C1=O)N1CCOCC1,·,·,·,-6,·,-2,·,·
COc1ccc(CNC(=O)CSCc2cccc(Cl)c2)cc1,68*,2,12,-2,-3,1,-2,0
CC1=C(C)/C(=N\OS(=O)(=O)c2ccc(C)cc2)C=CC1=O,61*,-4,·,1,32,-1,67*,96*
COC(=O)C1=C(C)N(Cc2ccccc2)C(=NCC(C)C)N[C@H]1c1cccc(C(F)(F)F)c1,24*,1,3,·,34,·,14,2
CN1CCN(C2=C(Cl)C(=O)c3ccccc3C2=O)CC1,-40,5,41,-1,28,16,·,·
O=c1[nH]c(=O)n(C2OC(CO)C(O)C2O)cc1F (stereo not drawn),4,-1,-31,·,-15,·,·,·
CCOc1cccc2cc(-c3nnc(NCc4ccco4)s3)c(=O)oc12,48*,-7,3,-1,22,-6,29*,35*
COc1cc(NC(=O)c2ccccn2)ccc1NC(=O)c1ccccc1Cl,·,·,·,5,·,4,·,·
COC(=O)[C@]12C[C@H](CC(=O)NCCc3ccccc3OC)C(=O)N(CCc3ccc(OC)c(OC)c3)C1=C[C@H](COCc1ccccc1)O[C@@H]2C,·,·,·,-7,·,3,·,·
O=S(=O)(c1c(F)cccc1F)N1CCN(Cc2c(O)ccc3ccccc23)CC1,27*,0,26,3,-6,2,43*,77*
COc1ccc(S(=O)(=O)Nc2cccc(S(=O)(=O)NC3=NCCC3)c2)cc1[N+](=O)[O-],-6,2,4,4,-1,-3,·,·
NC(=O)c1ccccc1NC(=O)COc1ccc(Cl)cc1,46*,1,-15,-2,-2,2,5,-2
COc1ccc(S(=O)(=O)N2CCN(C(=O)CSc3nc4ccccc4nc3N3CCCCC3)CC2)cc1,·,·,·,-7,·,0,·,·
Cc1ccc(NCc2nc3ccccc3n2CCOc2ccccc2)cc1,26*,3,30,1,7,-1,6,2
COc1ccc(OC(=O)c2cccc([N+](=O)[O-])c2)c(C(=O)/C=C/c2cccs2)c1,42*,4,-6,-2,20,0,57*,53*
COc1ccccc1C(=O)n1ccc2ccc(-c3ccc4ccn(Cc5ccc(C#N)cc5)c4c3)cc21,·,·,·,-3,·,1,·,·
CC1CCC2(CC1)CCC2NCc1ccc(Br)cc1 (stereo not drawn),·,·,·,-2,·,-1,·,·
CC(=O)N(C1=C(Cl)C(=O)c2ccccc2C1=O)C1CCCCC1,33*,2,44,-10,64*,-1,84*,110*
O=C(CCN1CCCC1Cc1ccccc1)c1ccc2c(c1)OCCO2 (stereo not drawn),28*,-3,34,-8,33,-1,25*,87*
O=C1CCCCCCCCCC/C(=N\O)CCCO1,92*,1,-21,0,12,-2,-5,1
O=C(Cc1cccc([N+](=O)[O-])c1)Nc1ccc(C(=O)N2CCCCC2)cc1,25*,2,-6,-2,2,-1,5,4
O=C(Nc1ccc(NC(=O)c2ccccc2Cl)c(Cl)c1)c1ccccn1,·,·,·,5,·,1,·,·
CC(=O)Nc1nn(C)c2nc3cc(C)ccc3cc12,-3,-4,3,-10,-5,0,·,·
COC(=O)[C@]12C[C@H](CC(=O)NCCc3ccccc3OC)C(=O)N(Cc3ccco3)C1=C[C@H](C(C)(C)C)O[C@@H]2C,·,·,·,0,·,1,·,·
SMILES,ABHD5-PLIN5 inh,Rin1-Abl PPI inh,Arrestin-AP2 inh,MBD2 DNA inh,B2AR ag,UHRF1 binding,ABHD5 PLIN5 conf,HNF4 split-luc
O=C1CSc2ccc(C(=O)N3CCCC(C(=O)N4CCN(c5ccc(F)cc5)CC4)C3)cc2N1 (stereo not drawn),·,·,·,3,·,2,·,·
COC(=O)[C@]12C[C@H](CC(=O)NCCc3ccccc3OC)C(=O)N(Cc3ccco3)C1=C[C@H](COCc1ccccc1)O[C@@H]2C,·,·,·,6,·,2,·,·
C=CCSc1nc2ccccc2n1C(=O)/C=C/c1cc(OC)c(OC)c(OC)c1,43*,-1,-8,-2,86*,-4,88*,72*
CC1(C)CC(=O)C=C(NC2=CC3OC(c4ccccc4)OCC3OC2=O)C1 (stereo not drawn),63*,-1,-19,0,11,22*,85*,94*
Cc1ccc(NC(=O)c2ccc(CS(=O)(=O)Cc3ccccc3C)o2)c(C)c1,·,·,·,-1,·,2,·,·
CCOC(=O)/C(=C\c1ccc(Cl)cc1)c1nc2sc(C)c(C)c2c(=O)[nH]1,46*,2,3,-1,51*,4,99*,77*
Cc1cc(=O)oc2c(O)c(O)ccc12,5,0,25,-6,-5,0,·,·
CCCc1ccc(C2C3=C(CC(C)(C)CC3=O)NC3=C2C(=O)c2ccccc23)cc1 (stereo not drawn),42*,-1,2,-4,12,1,66*,75*
COC(=O)[C@@]12CCCCC3=C1N(CCC3)C(=O)[C@H]2CC(=O)NCCCCc1ccccc1,·,·,·,3,·,-1,·,·
Cc1ccc(C)c(SCC(=O)NC(=O)NC2CCCC2)c1,-9,2,-3,-4,4,0,·,·
C[C@@H]1CCN(C2CC2)S(=O)(=O)c2ccc(N3CC[C@H](O)C3)cc2O1,·,·,·,1,·,-2,·,·
CCOC(=O)Cc1csc(NC(=O)NC2(C(F)(F)F)Oc3ccc(Cl)cc3O2)n1 (stereo not drawn),25*,1,12,4,6,1,54*,60*
c1cn2c(-c3ccoc3)cncc2n1,23*,-2,·,0,·,0,34*,35*
N#Cc1ncc(Cc2ccccc2)nc1C#N,30*,4,-16,-3,13,-4,46*,21*
CC(C)NC(=O)c1cc(-c2ccco2)nn1-c1ccc(Cl)cc1,36*,1,22,-2,6,3,42*,59*
